Laboratory results taken from ChEMBL document CHEMBL1154531, “Synthesis and structure-activity studies of novel homomorpholine oxazolidinone antibacterial agents” (Bioorg Med Chem Lett, 2009).
In brackets after ≈: the same amount, converted by molar mass.

What was measured:
Assay type in all cases: functional
Streptococcus pyogenes = assay: Antibacterial activity against Streptococcus pyogenes C-203 by micro broth method
Method in brief: (§1)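 Minimum inhibitory concentration determined by broth microdilution and reported in μg/mL.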

Staphylococcus aureus = assay: Antibacterial activity against Staphylococcus aureus UC-76 SA-1 by micro broth method; method in brief: as §1
Streptococcus pneumoniae = assay: Antibacterial activity against Streptococcus pneumoniae SV1 SP-3 by micro broth method; method in brief: as §1
Enterococcus faecalis = assay: Antibacterial activity against Enterococcus faecalis MGH-2 EF1-1 by micro broth method; method in brief: as §1
Escherichia coli = assay: Antibacterial activity against Escherichia coli by transcription-translation assay
Method in brief: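 Cell-free E. coli coupled in vitro transcription/translation system with a luciferase reporter as read-out.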

## CNC(=O)[C@H]1CN(c2ccc(N3CCCOCC3)c(F)c2)C(=O)O1
Streptococcus pyogenes
  MIC: 8 µg/mL (≈ 23.7 µM)
Staphylococcus aureus
  MIC: 16 µg/mL (≈ 47.4 µM)
Streptococcus pneumoniae
  MIC: 8 µg/mL (≈ 23.7 µM)
Enterococcus faecalis
  MIC: 16 µg/mL (≈ 47.4 µM)

## CNC(=O)[C@H]1CN(c2cc(F)c(N3CCCOCC3)c(F)c2)C(=O)O1
Escherichia coli
  IC50: 6.37 µM
Streptococcus pyogenes
  MIC: 4 µg/mL (≈ 11.3 µM)
Staphylococcus aureus
  MIC: 4 µg/mL (≈ 11.3 µM)
Streptococcus pneumoniae
  MIC: 4 µg/mL (≈ 11.3 µM)
Enterococcus faecalis
  MIC: 8 µg/mL (≈ 22.5 µM)

## CC(=O)NC[C@H]1CN(c2cc(F)c(N3CCCOCC3)c(F)c2)C(=O)O1
Escherichia coli
  IC50: 1.67 µM
Streptococcus pyogenes
  MIC: 1 µg/mL (≈ 2.71 µM)
Staphylococcus aureus
  MIC: 2 µg/mL (≈ 5.41 µM)
Streptococcus pneumoniae
  MIC: 1 µg/mL (≈ 2.71 µM)
Enterococcus faecalis
  MIC: 1 µg/mL (≈ 2.71 µM)

## COC(=O)NC[C@H]1CN(c2cc(F)c(N3CCCOCC3)c(F)c2)C(=O)O1
Escherichia coli
  IC50: 1.9 µM
Streptococcus pyogenes
  MIC: 1 µg/mL (≈ 2.59 µM)
Staphylococcus aureus
  MIC: 2 µg/mL (≈ 5.19 µM)
Streptococcus pneumoniae
  MIC: 1 µg/mL (≈ 2.59 µM)
Enterococcus faecalis
  MIC: 2 µg/mL (≈ 5.19 µM)

## O=C1O[C@@H](Cn2ccnn2)CN1c1ccc(N2CCCOCC2)cc1
Streptococcus pyogenes
  MIC: 8 µg/mL (≈ 23.3 µM)
Staphylococcus aureus
  MIC: 16 µg/mL (≈ 46.6 µM)
Streptococcus pneumoniae
  MIC: 16 µg/mL (≈ 46.6 µM)
Enterococcus faecalis
  MIC: 32 µg/mL (≈ 93.2 µM)

## C[Si](C)(C)C#Cc1cn(C[C@H]2CN(c3cc(F)c(N4CCCOCC4)c(F)c3)C(=O)O2)nn1
Streptococcus pyogenes
  MIC: 2 µg/mL (≈ 4.21 µM)
Staphylococcus aureus
  MIC: > 32 µg/mL
Streptococcus pneumoniae
  MIC: 4 µg/mL (≈ 8.41 µM)
Enterococcus faecalis
  MIC: > 32 µg/mL

## CC(=O)NC[C@H]1CN(c2ccc(N3CCCOCC3)c(F)c2)C(=O)O1
Escherichia coli
  IC50: 2.3 µM
Streptococcus pyogenes
  MIC: 2 µg/mL (≈ 5.69 µM)
Staphylococcus aureus
  MIC: 4 µg/mL (≈ 11.4 µM)
Streptococcus pneumoniae
  MIC: 2 µg/mL (≈ 5.69 µM)
Enterococcus faecalis
  MIC: 2 µg/mL (≈ 5.69 µM)

## O=C1O[C@@H](CO)CN1c1ccc(N2CCCOCC2)cc1
Streptococcus pyogenes
  MIC: > 64 µg/mL
Staphylococcus aureus
  MIC: > 64 µg/mL
Streptococcus pneumoniae
  MIC: > 64 µg/mL
Enterococcus faecalis
  MIC: > 64 µg/mL

## C#Cc1cn(C[C@H]2CN(c3cc(F)c(N4CCCOCC4)c(F)c3)C(=O)O2)nn1
Streptococcus pyogenes
  MIC: 2 µg/mL (≈ 4.96 µM)
Staphylococcus aureus
  MIC: 4 µg/mL (≈ 9.92 µM)
Streptococcus pneumoniae
  MIC: 2 µg/mL (≈ 4.96 µM)
Enterococcus faecalis
  MIC: 2 µg/mL (≈ 4.96 µM)

## NC(=O)[C@H]1CN(c2ccc(N3CCCOCC3)c(F)c2)C(=O)O1
Streptococcus pyogenes
  MIC: 8 µg/mL (≈ 24.7 µM)
Staphylococcus aureus
  MIC: 8 µg/mL (≈ 24.7 µM)
Streptococcus pneumoniae
  MIC: 16 µg/mL (≈ 49.5 µM)
Enterococcus faecalis
  MIC: 16 µg/mL (≈ 49.5 µM)

## O=C1O[C@@H](CO)CN1c1cc(F)c(N2CCCOCC2)c(F)c1
Streptococcus pyogenes
  MIC: 2 µg/mL (≈ 6.09 µM)
Staphylococcus aureus
  MIC: 4 µg/mL (≈ 12.2 µM)
Streptococcus pneumoniae
  MIC: 4 µg/mL (≈ 12.2 µM)
Enterococcus faecalis
  MIC: 8 µg/mL (≈ 24.4 µM)

## NC(=O)[C@H]1CN(c2cc(F)c(N3CCCOCC3)c(F)c2F)C(=O)O1
Escherichia coli
  IC50: 23.4 µM
Streptococcus pyogenes
  MIC: 16 µg/mL (≈ 44.5 µM)
Staphylococcus aureus
  MIC: 16 µg/mL (≈ 44.5 µM)
Streptococcus pneumoniae
  MIC: 16 µg/mL (≈ 44.5 µM)
Enterococcus faecalis
  MIC: 32 µg/mL (≈ 89.1 µM)

## CNC(=O)[C@H]1CN(c2ccc(N3CCCOCC3)cc2)C(=O)O1
Streptococcus pyogenes
  MIC: 32 µg/mL (≈ 100 µM)
Staphylococcus aureus
  MIC: 32 µg/mL (≈ 100 µM)
Streptococcus pneumoniae
  MIC: 32 µg/mL (≈ 100 µM)
Enterococcus faecalis
  MIC: 64 µg/mL (≈ 200 µM)

## NC(=O)[C@H]1CN(c2ccc(N3CCCOCC3)cc2)C(=O)O1
Streptococcus pyogenes
  MIC: 64 µg/mL (≈ 210 µM)
Staphylococcus aureus
  MIC: 32 µg/mL (≈ 105 µM)
Streptococcus pneumoniae
  MIC: 32 µg/mL (≈ 105 µM)
Enterococcus faecalis
  MIC: 64 µg/mL (≈ 210 µM)

## COC(=O)NC[C@H]1CN(c2ccc(N3CCCOCC3)cc2)C(=O)O1
Streptococcus pyogenes
  MIC: 8 µg/mL (≈ 22.9 µM)
Staphylococcus aureus
  MIC: 16 µg/mL (≈ 45.8 µM)
Streptococcus pneumoniae
  MIC: 16 µg/mL (≈ 45.8 µM)
Enterococcus faecalis
  MIC: 16 µg/mL (≈ 45.8 µM)

## CC(=O)NC[C@H]1CN(c2cc(F)c(N3CCCOCC3)c(F)c2F)C(=O)O1
Escherichia coli
  IC50: 3.93 µM
Streptococcus pyogenes
  MIC: 2 µg/mL (≈ 5.16 µM)
Staphylococcus aureus
  MIC: 2 µg/mL (≈ 5.16 µM)
Streptococcus pneumoniae
  MIC: 1 µg/mL (≈ 2.58 µM)
Enterococcus faecalis
  MIC: 2 µg/mL (≈ 5.16 µM)

## CC(C)(C)OC(=O)NC[C@H]1CN(c2ccc(N3CCCOCC3)c(F)c2)C(=O)O1
Streptococcus pyogenes
  MIC: 32 µg/mL (≈ 78.2 µM)
Staphylococcus aureus
  MIC: 32 µg/mL (≈ 78.2 µM)
Streptococcus pneumoniae
  MIC: 32 µg/mL (≈ 78.2 µM)
Enterococcus faecalis
  MIC: 64 µg/mL (≈ 156 µM)

## CC(C)(C)OC(=O)NC[C@H]1CN(c2cc(F)c(N3CCCOCC3)c(F)c2)C(=O)O1
Streptococcus pyogenes
  MIC: 8 µg/mL (≈ 18.7 µM)
Staphylococcus aureus
  MIC: 8 µg/mL (≈ 18.7 µM)
Streptococcus pneumoniae
  MIC: 16 µg/mL (≈ 37.4 µM)
Enterococcus faecalis
  MIC: 32 µg/mL (≈ 74.9 µM)

## Cl.NC[C@H]1CN(c2ccc(N3CCCOCC3)c(F)c2)C(=O)O1
Streptococcus pyogenes
  MIC: > 64 µg/mL
Staphylococcus aureus
  MIC: > 64 µg/mL
Streptococcus pneumoniae
  MIC: > 64 µg/mL
Enterococcus faecalis
  MIC: > 64 µg/mL

## CNC(=O)[C@H]1CN(c2cc(F)c(N3CCCOCC3)c(F)c2F)C(=O)O1
Escherichia coli
  IC50: 18.9 µM
Streptococcus pyogenes
  MIC: 16 µg/mL (≈ 42.9 µM)
Staphylococcus aureus
  MIC: 16 µg/mL (≈ 42.9 µM)
Streptococcus pneumoniae
  MIC: 16 µg/mL (≈ 42.9 µM)
Enterococcus faecalis
  MIC: 32 µg/mL (≈ 85.7 µM)

## CC(=O)NC[C@H]1CN(c2ccc(N3CCCOCC3)cc2)C(=O)O1
Streptococcus pyogenes
  MIC: 8 µg/mL (≈ 24 µM)
Staphylococcus aureus
  MIC: 8 µg/mL (≈ 24 µM)
Streptococcus pneumoniae
  MIC: 8 µg/mL (≈ 24 µM)
Enterococcus faecalis
  MIC: 16 µg/mL (≈ 48 µM)

## CC(C)(C)OC(=O)NC[C@H]1CN(c2ccc(N3CCCOCC3)cc2)C(=O)O1
Streptococcus pyogenes
  MIC: 32 µg/mL (≈ 81.7 µM)
Staphylococcus aureus
  MIC: 16 µg/mL (≈ 40.9 µM)
Streptococcus pneumoniae
  MIC: 16 µg/mL (≈ 40.9 µM)
Enterococcus faecalis
  MIC: 32 µg/mL (≈ 81.7 µM)

## CCC(=O)NC[C@H]1CN(c2cc(F)c(N3CCCOCC3)c(F)c2)C(=O)O1
Escherichia coli
  IC50: 2.1 µM
Streptococcus pyogenes
  MIC: 1 µg/mL (≈ 2.61 µM)
Staphylococcus aureus
  MIC: 2 µg/mL (≈ 5.22 µM)
Streptococcus pneumoniae
  MIC: 2 µg/mL (≈ 5.22 µM)
Enterococcus faecalis
  MIC: 2 µg/mL (≈ 5.22 µM)

## O=C1O[C@@H](Cn2ccnn2)CN1c1cc(F)c(N2CCCOCC2)c(F)c1
Streptococcus pyogenes
  MIC: 1 µg/mL (≈ 2.64 µM)
Staphylococcus aureus
  MIC: 2 µg/mL (≈ 5.27 µM)
Streptococcus pneumoniae
  MIC: 2 µg/mL (≈ 5.27 µM)
Enterococcus faecalis
  MIC: 2 µg/mL (≈ 5.27 µM)

## NC(=O)[C@H]1CN(c2cc(F)c(N3CCCOCC3)c(F)c2)C(=O)O1
Escherichia coli
  IC50: 5.87 µM
Streptococcus pyogenes
  MIC: 4 µg/mL (≈ 11.7 µM)
Staphylococcus aureus
  MIC: 4 µg/mL (≈ 11.7 µM)
Streptococcus pneumoniae
  MIC: 4 µg/mL (≈ 11.7 µM)
Enterococcus faecalis
  MIC: 8 µg/mL (≈ 23.4 µM)

## CC(=O)NC[C@H]1CN(c2ccc(N3CCOCC3)c(F)c2)C(=O)O1 [LINEZOLID]
Streptococcus pyogenes
  MIC: 2 µg/mL (≈ 5.93 µM)
